{"source": "ChEMBL document CHEMBL1131567", "about": "“Ethnobotanical-directed discovery of the antihyperglycemic properties of cryptolepine: its isolation from Cryptolepis sanguinolenta, synthesis, and in vitro and in vivo activities” (1998)", "key": {"Mus musculus [1]": {"tested_on": "Mus musculus", "assay": "Mean body weight expressed as grams/mouse at 0hrs, when given at 100 mg/kg", "format": "functional", "procedure,_shortened": "(§1)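 Male C57BL/Ks-db/db mice, 8-9 weeks old, housed 4/cage at 22 °C with chow and water ad libitum. Mice with tail-vein plasma glucose of 350-600 mg/dL were grouped at eight per group with matched mean glucose. Oral gavage once daily for 1 or 2 days at 30 or 100 mg/kg, with vehicle control. Body weight and cage food consumption measured after 24-27 h.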"}, "Mus musculus [2]": {"tested_on": "Mus musculus", "assay": "Mean body weight expressed as grams/mouse at 24hrs, when given at 100 mg/kg", "format": "functional", "procedure,_shortened": "as §1"}, "Mus musculus [3]": {"tested_on": "Mus musculus", "assay": "In vivo plasma glucose lowering in db/db mice, given at 100 mg/kg in mouse, after 3 hr"}, "Mus musculus [4]": {"species_on_record": "Mus musculus", "assay": "Food intake in db/db Mice expressed as gram/mouse/day and the observation made is after 48 hr.", "format": "functional", "procedure,_shortened": "as §1"}, "Mus musculus [5]": {"tested_on": "Mus musculus", "assay": "In vivo plasma glucose lowering in db/db mice, given at 100 mg/kg in mouse, after 24 hr"}, "Mus musculus [6]": {"tested_on": "Mus musculus", "assay": "Compound was evaluated for the in vivo effects on plasma glucose concentrations in db/db mice administered at a dose of 20 mg/kg mean body weight expressed as grams/mouse at 24 hr", "format": "functional"}, "Mus musculus [7]": {"tested_on": "Mus musculus", "assay": "Compound was evaluated for the in vivo effects on plasma glucose concentrations in db/db mice administered at a dose of 30 mg/kg mean body weight expressed as grams/mouse at 24 hr", "format": "functional", "procedure,_shortened": "as §1"}, "Mus musculus [8]": {"tested_on": "Mus musculus", "assay": "Food intake in db/db Mice expressed as gram/mouse/day and the observation made at 24 - 48 Hrs, in db/db mice administered at a dose of 20 mg/kg", "format": "functional"}, "Mus musculus [9]": {"tested_on": "Mus musculus", "assay": "Effect when given at 30 mg/kg in (C57BL/ks) mouse,Predose", "format": "functional", "procedure,_shortened": "(§2)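 Lean C57BL/ks mice dosed at 30 mg/kg/day, with vehicle control, n = 8. Plasma glucose measured predose and on day 3. Body weight recorded at 0, 24 and 48 h; food intake per mouse per day over 0-24 and 24-48 h. Vehicle comparison by Student's t-test.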"}, "Mus musculus [10]": {"tested_on": "Mus musculus", "assay": "Mean body weight expressed as grams/mouse (C57BL/ks) at 24hrs, when given at 30 mg/kg", "format": "functional", "procedure,_shortened": "as §2"}, "Rattus norvegicus [11]": {"tested_on": "Rattus norvegicus", "assay": "[…] effect of drug administration on Body weight in Fructose fed STZ-treated rats, after 24 hr (Treatment group - Fructose/STZ + cryptoline HCl, 30 mg/kg)", "format": "functional", "conditions": "in the assay text read “on day 3” for “after 24 hr”", "procedure,_shortened": "(§3)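 Male Sprague-Dawley rats, 8 weeks old, given STZ 55 mg/kg iv and a 60% fructose diet for 1 week. Rats with serum glucose of 250-350 mg/dL were sorted into matched groups (n = 14). Oral gavage once daily for 3 days with vehicle or 30 mg/kg in 2% DMSO, 10 mL/kg. Noninjected chow-fed vehicle controls (n = 19). Body weight and cage food consumption recorded daily.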"}, "Mus musculus [12]": {"tested_on": "Mus musculus", "assay": "Mean body weight expressed as grams/mouse (C57BL/ks) at 0hrs, when given at 30 mg/kg", "format": "functional", "procedure,_shortened": "as §2"}, "Mus musculus [13]": {"tested_on": "Mus musculus", "assay": "Food intake in db/db Mice expressed as gram/mouse/day and the observation made at 24 - 48 Hrs, in db/db mice administered at a dose of 30 mg/kg", "format": "functional", "procedure,_shortened": "as §1"}, "Mus musculus [14]": {"tested_on": "Mus musculus", "assay": "Effect when given at 30 mg/kg in (C57BL/ks) mouse, after day 3", "format": "functional", "procedure,_shortened": "as §2"}, "Mus musculus [15]": {"tested_on": "Mus musculus", "assay": "Food intake in C57BL/ks Mice expressed as gram/mouse/day and the observation made at 0 -24 Hrs, when administered at a dose of 30 mg/kg", "format": "functional", "procedure,_shortened": "as §2"}, "Rattus norvegicus [16]": {"tested_on": "Rattus norvegicus", "assay": "[…] effect of drug administration on food consumption in Fructose fed STZ-treated rats (Treatment group - Fructose/STZ + cryptoline HCl, 30 mg/kg)", "format": "functional", "procedure,_shortened": "as §3"}, "Mus musculus [17]": {"tested_on": "Mus musculus", "assay": "Compound was evaluated for the in vivo effects on plasma glucose concentrations in db/db mice administered at a dose of 30 mg/kg mean body weight expressed as grams/mouse at 0 hr", "format": "functional", "procedure,_shortened": "as §1"}, "Mus musculus [18]": {"species_on_record": "Mus musculus", "assay": "Food intake in db/db Mice expressed as gram/mouse/day and the observed after 48 hr.", "format": "functional", "procedure,_shortened": "as §1"}, "Rattus norvegicus [19]": {"tested_on": "Rattus norvegicus", "assay": "[…] effect of drug administration on Body weight in Fructose fed STZ-treated rats, pre dose ((Treatment group - Fructose/STZ + cryptoline HCl, 30 mg/kg)", "format": "functional", "procedure,_shortened": "as §3"}, "Mus musculus [20]": {"tested_on": "Mus musculus", "assay": "Food intake in C57BL/ks Mice expressed as gram/mouse/day and the observation made at 24-48 Hrs, when administered at a dose of 30 mg/kg", "format": "functional", "procedure,_shortened": "as §2"}, "Mus musculus [21]": {"tested_on": "Mus musculus", "assay": "Mean body weight expressed as grams/mouse (C57BL/ks) at 48hrs, when given at 30 mg/kg", "format": "functional", "procedure,_shortened": "as §2"}, "Mus musculus [22]": {"tested_on": "Mus musculus", "assay": "Food intake in db/db Mice expressed as gram/mouse/day and the observation made at 0 - 24 Hrs, in db/db mice administered at a dose of 20 mg/kg", "format": "functional"}, "Mus musculus [23]": {"tested_on": "Mus musculus", "assay": "Food intake in db/db Mice expressed as gram/mouse/day and the observation made at 0 - 24 Hrs, in db/db mice administered at a dose of 30 mg/kg", "format": "functional", "procedure,_shortened": "as §1"}, "Mus musculus [24]": {"tested_on": "Mus musculus", "assay": "Effect when given at 30 mg/kg in (db/db)mice,3 days postdose", "format": "functional", "procedure,_shortened": "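db/db mice, eight per group with matched initial glucose, dosed orally by gavage once daily with vehicle or 30 mg/kg. Tail-vein blood taken predose and 3 h postdosing. Plasma glucose measured colorimetrically by glucose oxidase assay. Groups compared with vehicle by ANOVA and Fisher's post-hoc test.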"}, "Mus musculus [25]": {"tested_on": "Mus musculus", "assay": "Compound was evaluated for the in vivo effects on plasma glucose concentrations in db/db mice administered at a dose of 20 mg/kg mean body weight expressed as grams/mouse at 0 hr", "format": "functional"}}, "note": "Values joined by “and” are separate entries in the source; they are usually repeats but may differ in a detail not shown here. Equal entries are not always repeated.", "data": [{"compound": "Cn1c2ccccc2c2nc3ccccc3cc21", "values": [{"measurement": "Mean body weight", "setting": "Mus musculus [1]", "result": 41.4, "unit": "g mouse-1"}, {"measurement": "Mean body weight", "setting": "Mus musculus [2]", "result": 42, "unit": "g mouse-1"}, {"measurement": "Change of predose", "setting": "Mus musculus [3]", "result": 15.3, "unit": "%"}, {"measurement": "Food intake", "setting": "Mus musculus [4]", "result": 4.4, "unit": "g mouse-1 day-1"}, {"measurement": "Change of predose", "setting": "Mus musculus [5]", "result": 14.1, "unit": "%"}]}, {"compound": "C[n+]1c2ccccc2cc2[n-]c3ccccc3c21.Cl", "note": "[CRYPTOLEPINE HYDROCHLORIDE]", "values": [{"measurement": "Mean body weight", "setting": "Mus musculus [6]", "result": 37.9, "unit": "g mouse-1"}, {"measurement": "Mean body weight", "setting": "Mus musculus [7]", "result": 36.9, "unit": "g mouse-1"}, {"measurement": "Food intake", "setting": "Mus musculus [8]", "result": 3.8, "unit": "g mouse-1 day-1"}, {"measurement": "Change of predose", "setting": "Mus musculus [9]", "result": 184, "unit": "mg/dL"}, {"measurement": "Mean body weight", "setting": "Mus musculus [10]", "result": 23.3, "unit": "g mouse-1"}, {"measurement": "Body weight", "setting": "Rattus norvegicus [11]", "result": 223, "unit": "g"}, {"measurement": "Mean body weight", "setting": "Mus musculus [12]", "result": 23.7, "unit": "g mouse-1"}, {"measurement": "Food intake", "setting": "Mus musculus [13]", "result": 2.4, "unit": "g mouse-1 day-1"}, {"measurement": "Change of predose", "setting": "Mus musculus [14]", "result": 171, "unit": "mg/dL"}, {"measurement": "Mean body weight", "setting": "Mus musculus [1]", "result": 41, "unit": "g mouse-1"}, {"measurement": "Food intake", "setting": "Mus musculus [15]", "result": 2.7, "unit": "g mouse-1 day-1"}, {"measurement": "Food intake", "setting": "Rattus norvegicus [16]", "result": 18, "unit": "g/day"}, {"measurement": "Mean body weight", "setting": "Mus musculus [17]", "result": "37 g mouse-1 and 35.5 g mouse-1"}, {"measurement": "Mean body weight", "setting": "Mus musculus [2]", "result": 39.8, "unit": "g mouse-1"}, {"measurement": "Change of predose", "setting": "Mus musculus [3]", "result": -16.4, "unit": "%"}, {"measurement": "Food intake", "setting": "Mus musculus [18]", "result": 0.9, "unit": "g mouse-1 day-1"}, {"measurement": "Body weight", "setting": "Rattus norvegicus [19]", "result": 201, "unit": "g"}, {"measurement": "Food intake", "setting": "Mus musculus [20]", "result": 2.3, "unit": "g mouse-1 day-1"}, {"measurement": "Mean body weight", "setting": "Mus musculus [21]", "result": 22.7, "unit": "g mouse-1"}, {"measurement": "Food intake", "setting": "Mus musculus [22]", "result": 3.3, "unit": "g mouse-1 day-1"}, {"measurement": "Food intake", "setting": "Mus musculus [23]", "result": 2.4, "unit": "g mouse-1 day-1"}, {"measurement": "Change of predose", "setting": "Mus musculus [5]", "result": -43.1, "unit": "%"}, {"measurement": "Change of predose", "setting": "Mus musculus [24]", "result": 358, "unit": "mg/dL"}, {"measurement": "Mean body weight", "setting": "Mus musculus [25]", "result": "38 g mouse-1 and 37.4 g mouse-1"}]}, {"compound": "C[n+]1c2ccccc2cc2[n-]c3ccccc3c21", "note": "[CRYPTOLEPINE]", "values": [{"measurement": "Mean body weight", "setting": "Mus musculus [1]", "result": 39.4, "unit": "g mouse-1"}, {"measurement": "Mean body weight", "setting": "Mus musculus [2]", "result": 38.7, "unit": "g mouse-1"}, {"measurement": "Change of predose", "setting": "Mus musculus [3]", "result": -19.7, "unit": "%"}, {"measurement": "Food intake", "setting": "Mus musculus [4]", "result": 1, "unit": "g mouse-1 day-1"}, {"measurement": "Change of predose", "setting": "Mus musculus [5]", "result": -30, "unit": "%"}]}, {"compound": "C[n+]1c2ccccc2cc2[nH]c3ccccc3c21.[I-]", "note": "[CRYPTOLEPTINE IODIDE]", "values": [{"measurement": "Mean body weight", "setting": "Mus musculus [1]", "result": 42.7, "unit": "g mouse-1"}, {"measurement": "Mean body weight", "setting": "Mus musculus [2]", "result": 41.9, "unit": "g mouse-1"}, {"measurement": "Change of predose", "setting": "Mus musculus [3]", "result": -11.5, "unit": "%"}, {"measurement": "Food intake", "setting": "Mus musculus [4]", "result": 1, "unit": "g mouse-1 day-1"}, {"measurement": "Change of predose", "setting": "Mus musculus [5]", "result": -22.5, "unit": "%"}]}]}
